ChEMBL document CHEMBL1134531, “Peptide analogues of a subdominant epitope expressed in ebv-associated tumors: synthesis and immunological activity” (J Med Chem, 2001)
Residues, ends and D or L forms follow the SMILES beside them. *: point of attachment. X3 = OC[C@H]1O[C@H](*)[C@H](O)[C@H](O)[C@@H]1O

Experiments:
[1] = Half life to evaluate susceptibility to enzymatic hydrolysis by incubating at 37 degree C in culture medium.; assay type: ADME
In short: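 Peptide (5 mg in acetonitrile/H₂O 1:1, 50 μL) added to 0.5 mL RPMI containing 10% fetal calf serum and incubated at 37 °C for up to 360 min. Reaction stopped with ethanol and centrifuged, then supernatant analysed by RP-HPLC. T1/2 taken from a least-squares linear regression of log nonapeptide concentration versus time, using at least five points.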

[2] = Half life to evaluate susceptibility to enzymatic hydrolysis by incubating at 37 degree C in human plasma; assay type: ADME
In short: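 Peptide (5 mg in acetonitrile/H₂O 1:1, 50 μL) mixed into 0.5 mL heparinized human plasma and incubated at 37 °C for up to 360 min. Ethanol added to stop the reaction, then centrifugation and RP-HPLC of the supernatant. Half-life obtained by least-squares linear regression of log nonapeptide concentration against time, with at least five time points.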

CSCC[C@H](NC(=O)[C@@H](NC(=O)[C@H](CC(C)C)NC(=O)[C@H](CC(C)C)NC(=O)CNC(=O)[C@H](C)NC(=O)[C@H](CC(C)C)NC(=O)[C@@H](N)Cc1ccc(O)cc1)[C@@H](C)O)C(=O)N[C@H](C(=O)O)C(C)C
half-life [1]: 1.37 h | half-life [2]: 0.212 h

CSCC[C@H](NC(=O)[C@@H](NC(=O)[C@H](CC(C)C)NC(=O)[C@H](CC(C)C)NC(=O)CNC(=O)[C@H](C)NC(=O)[C@H](CC(C)C)NC(=O)[C@@H](N)Cc1ccc(O)cc1)[C@@H](C)O)C(=O)N[C@@H](C(=O)O)C(C)C
half-life [1]: > 6 h | half-life [2]: 4.53 h

CSCC[C@H](NC(=O)[C@@H](NC(=O)[C@H](CC(C)C)NC(=O)[C@H](CC(C)C)NC(=O)CNC(=O)[C@H](C)NC(=O)[C@H](CC(C)C)NC(=O)[C@@H](N)Cc1ccc(O)cc1)[C@@H](C)O)C(=O)N(CC(=O)O)C(C)C (HELM PEPTIDE1{Y.L.A.G.L.L.T.M.[CC(C)N(CC(=O)O)[*:1]]}$$$$V2.0)
half-life [1]: > 6 h | half-life [2]: > 6 h

CSCC[C@H](NC(=O)[C@@H](NC(=O)[C@H](CC(C)C)NC(=O)[C@H](CC(C)C)NC(=O)CNC(=O)[C@H](C)NC(=O)[C@H](CC(C)C)NC(=O)[C@@H](N)Cc1ccc(O)cc1)[C@@H](C)O)C(=O)N[C@H](CO)C(C)C (HELM PEPTIDE1{Y.L.A.G.L.L.T.M.[CC(C)[C@@H](CO)N[*:1]]}$$$$V2.0)
half-life [1]: > 6 h | half-life [2]: 1.66 h

CSCC[C@@H](CN[C@H](C(=O)O)C(C)C)NC(=O)[C@@H](NC(=O)[C@H](CC(C)C)NC(=O)[C@H](CC(C)C)NC(=O)CNC(=O)[C@H](C)NC(=O)[C@H](CC(C)C)NC(=O)[C@@H](N)Cc1ccc(O)cc1)[C@@H](C)O (HELM PEPTIDE1{Y.L.A.G.L.L.T.[CSCC[C@@H](CN[C@H](C(=O)O)C(C)C)N[*:1]]}$$$$V2.0)
half-life [1]: > 6 h | half-life [2]: 5.07 h

CSCC[C@H](NC(=O)[C@@H](NC(=O)[C@H](CC(C)C)NC(=O)[C@H](CC(C)C)NC(=O)CNC(=O)[C@H](C)NC(=O)[C@H](CC(C)C)NC(=O)[C@@H](N)Cc1ccc(O)cc1)[C@@H](C)O)C(=O)N(C)[C@H](C(=O)O)C(C)C (HELM PEPTIDE1{Y.L.A.G.L.L.T.M.[meV]}$$$$V2.0)
half-life [1]: > 6 h | half-life [2]: > 6 h

CSCC[C@H](NC(=O)[C@@H](NC(=O)[C@H](CC(C)C)NC(=O)[C@H](CC(C)C)NC(=O)CNC(=O)[C@H](C)NC(=O)[C@H](CC(C)C)NC(=O)[C@@H](N)Cc1ccc(O)cc1)[C@@H](C)O[C@H]1O[C@H](CO)[C@@H](O)[C@@H](O)[C@H]1O)C(=O)N[C@H](C(=O)O)C(C)C (H-YLAGLLT(X3)MV-OH)
half-life [1]: > 6 h | half-life [2]: 1.01 h

CSCC[C@@H](NC(=O)[C@@H](NC(=O)[C@H](CC(C)C)NC(=O)[C@H](CC(C)C)NC(=O)CNC(=O)[C@H](C)NC(=O)[C@H](CC(C)C)NC(=O)[C@@H](N)Cc1ccc(O)cc1)[C@@H](C)O)C(=O)N[C@H](C(=O)O)C(C)C
half-life [1]: > 6 h | half-life [2]: 0.597 h

CC(C)C[C@H](NC(=O)CNC(=O)[C@H](C)NC(=O)[C@H](CC(C)C)NC(=O)[C@@H](N)Cc1ccc(O)cc1)C(=O)N[C@@H](CC(C)C)C(=O)N[C@H](C(=O)N[C@@H](CC[S+](C)[O-])C(=O)N[C@H](C(=O)O)C(C)C)[C@@H](C)O (some centres not stated) (HELM PEPTIDE1{Y.L.A.G.L.L.T.[CS(=O)CC[C@H](N[*:1])C(=O)[*:2]].V}$$$$V2.0)
half-life [1]: 1.56 h | half-life [2]: 0.522 h

H-YLAGLLTMV-NH2
half-life [1]: > 6 h | half-life [2]: 0.657 h

CSCCN(CC(=O)N[C@H](C(=O)O)C(C)C)C(=O)[C@@H](NC(=O)[C@H](CC(C)C)NC(=O)[C@H](CC(C)C)NC(=O)CNC(=O)[C@H](C)NC(=O)[C@H](CC(C)C)NC(=O)[C@@H](N)Cc1ccc(O)cc1)[C@@H](C)O (HELM PEPTIDE1{Y.L.A.G.L.L.T.[CSCCN(CC(=O)[*:2])[*:1]].V}$$$$V2.0)
half-life [1]: > 6 h | half-life [2]: 0.86 h
